Measured values taken from ChEMBL document CHEMBL1126265, “Novel 5-HT3 antagonists: indol-3-ylspiro(azabicycloalkane-3,5'(4'H)-oxazoles)” (J Med Chem, 1992).

Each compound was assayed against T1, Serotonin 3 (5-HT3) receptor (Rattus norvegicus, UniProt P35563+Q9JJ16) (assay: Displacement of [3H]Q-ICS-205-930 from 5-hydroxytryptamine 3 receptor recognition sites in rat brain membranes).
T1 sequence (P35563 whole entry): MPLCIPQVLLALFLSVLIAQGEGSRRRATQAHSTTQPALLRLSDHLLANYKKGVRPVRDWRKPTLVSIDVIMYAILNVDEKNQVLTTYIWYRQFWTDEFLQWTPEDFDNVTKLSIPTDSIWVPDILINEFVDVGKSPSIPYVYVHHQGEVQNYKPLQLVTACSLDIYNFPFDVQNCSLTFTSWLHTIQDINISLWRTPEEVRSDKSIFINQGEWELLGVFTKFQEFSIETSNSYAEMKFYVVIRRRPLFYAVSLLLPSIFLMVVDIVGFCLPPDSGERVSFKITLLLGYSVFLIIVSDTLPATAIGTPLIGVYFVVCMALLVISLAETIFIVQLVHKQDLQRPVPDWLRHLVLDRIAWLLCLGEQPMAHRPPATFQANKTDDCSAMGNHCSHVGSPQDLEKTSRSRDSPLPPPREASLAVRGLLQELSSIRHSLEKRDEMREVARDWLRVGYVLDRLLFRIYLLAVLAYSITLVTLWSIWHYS
T1 sequence (Q9JJ16 whole entry): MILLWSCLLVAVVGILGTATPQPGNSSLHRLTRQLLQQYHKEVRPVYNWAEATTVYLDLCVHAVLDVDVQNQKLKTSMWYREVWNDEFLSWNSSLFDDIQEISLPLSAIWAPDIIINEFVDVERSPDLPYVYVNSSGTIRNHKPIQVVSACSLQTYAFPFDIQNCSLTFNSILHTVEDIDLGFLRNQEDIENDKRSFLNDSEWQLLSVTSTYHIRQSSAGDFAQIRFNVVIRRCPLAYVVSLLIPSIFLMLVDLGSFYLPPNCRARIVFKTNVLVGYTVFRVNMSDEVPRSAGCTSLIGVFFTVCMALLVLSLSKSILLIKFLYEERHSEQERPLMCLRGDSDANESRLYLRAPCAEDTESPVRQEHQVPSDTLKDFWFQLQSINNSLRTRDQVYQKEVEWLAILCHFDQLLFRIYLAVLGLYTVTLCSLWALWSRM
Type: cell membranes
Method in brief: (§1)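 Value reported as mean ± SEM where n ≥ 3 independent determinations; where no SEM is given, mean of two independent determinations, individual values typically within ±10% of the mean.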
`Cn1cc(C2=NC[C@]3(CN4CCC3CC4)O2)c2ccccc21` gave an IC50 of 2.88 nM. With `Cn1cc(C2=NCC3(CN4CCC3CC4)O2)c2ccccc21` (stereo not given) the IC50 was 3.16 nM. Work on `Cn1cc(C2=NC[C@@]3(CN4CCC3CC4)O2)c2ccccc21` yielded an IC50 of 2.57 nM. `C#CCn1cc(C2=NCC3(CN4CCC3CC4)O2)c2ccccc21` (stereo not given) gave an IC50 of 6.17 nM. In the case of `Cn1cc(C2=NCC3(CN4CCC3CC4)O2)c2cc(N)ccc21` (stereo not given), the IC50 is reported as 575 nM. `Cc1ccc2c(c1)c(C1=NCC3(CN4CCC3CC4)O1)cn2C` (stereo not given) gave an IC50 of 132 nM. Compound `Cc1cccc2c(C3=NCC4(CN5CCC4CC5)O3)cn(C)c12` (stereo not given) has an IC50 of 8.91 nM. Work on `CN1CCC2(CC1)CN=C(c1cn(C)c3ccccc13)O2` yielded an IC50 of 158 nM. `Cn1cc(C2=NCC3(CC4CCC(C3)N4Cc3ccccc3)O2)c2ccccc21` (stereo not given) gave an IC50 of 174 nM. Compound `Cn1cc(C2=NCC3(CN4CCC3CC4)O2)c2cc(F)ccc21` (stereo not given) has an IC50 of 14.8 nM. Compound `Cn1cc(C2=NCC3(C[N+]4([O-])CCC3CC4)O2)c2ccccc21` (stereo not given) has an IC50 of 2630 nM. With `c1ccc2c(C3=NCC4(CN5CCC4CC5)O3)[nH]nc2c1` (stereo not given) the IC50 was 26.3 nM. `c1ccc2c(C3=NCC4(CN5CCC4CC5)O3)csc2c1` (stereo not given) was tested, and the IC50 was 26.9 nM. For `Cn1c(I)c(C2=NCC3(CN4CCC3CC4)O2)c2ccccc21` (stereo not given), the IC50 was 26.9 nM. `Cn1cc(C2=NCC3(CC4CCC(C3)N4)O2)c2ccccc21` (stereo not given) gave an IC50 of 11.2 nM. Compound `Cn1cc(C2=NC[C@@]3(C[N@@]4CC[C@@H]3C4)O2)c2ccccc21` has an IC50 of 3.47 nM. Work on `C=CCn1cc(C2=NCC3(CN4CCC3CC4)O2)c2ccccc21` (stereo not given) yielded an IC50 of 7.94 nM. `CCn1cc(C2=NCC3(CN4CCC3CC4)O2)c2ccccc21` (stereo not given) was tested, and the IC50 was 13.5 nM. Compound `CC(=O)c1c(C2=NCC3(CN4CCC3CC4)O2)c2ccccc2n1C` (stereo not given) has an IC50 of 6.46 nM. With `Cn1cc(C2=NC[C@]3(C[N@@]4CC[C@@H]3C4)O2)c2ccccc21` the IC50 was 3.09 nM. For `COc1ccc2c(c1)c(C1=NCC3(CN4CCC3CC4)O1)cn2C` (stereo not given), the IC50 was 263 nM. In the case of `COc1cccc(C2=NCC3(CN4CCC3CC4)O2)c1` (stereo not given), the IC50 is reported as 407 nM. `c1ccc2c(c1)c(C1=NCC3(CN4CCC3CC4)O1)cn2CC1CC1` (stereo not given) was tested, and the IC50 was 13.2 nM. `Cn1cc(C2=NCC3(CCN4CCCC3C4)O2)c2ccccc21` (stereo not given) showed an IC50 of 1.12 nM. `Cn1cc(C2=NCC3(CN4CCC3CC4)O2)c2cc(O)ccc21` (stereo not given) showed an IC50 of 195 nM. In the case of `Cn1cc(C2=NCC3(CN4CCC3CC4)O2)c2cc([N+](=O)[O-])ccc21` (stereo not given), the IC50 is reported as 229 nM. `c1ccc2c(C3=NCC4(CN5CCC4CC5)O3)c[nH]c2c1` (stereo not given) was tested, and the IC50 was 4.79 nM. With `Cn1cc(C2=NCC3(C[N+]4(C)CCC3CC4)O2)c2ccccc21` (single isomer, unassigned; 22n) the IC50 was 42.7 nM. `Cn1cc(C2=NCC3(C[N+]4(C)CCC3CC4)O2)c2ccccc21` (single isomer, unassigned; 22o) gave an IC50 of 10.2 nM. `CN1C2CCC1CC1(CN=C(c3cn(C)c4ccccc34)O1)C2` (stereo in doubt; 22b) showed an IC50 of 4.57 nM. Compound `Cn1cc(C2=NCC3(CC4CCC(C3)[N+]4(C)C)O2)c2ccccc21` (stereo in doubt; 22c) has an IC50 of 5.01 nM. With `CN1C2CCC1CC1(CN=C(c3cn(C)c4ccccc34)O1)C2` (stereo in doubt; 22d) the IC50 was 6.31 nM. Work on `Cn1cc(C2=NCC3(CC4CCC(C3)[N+]4(C)C)O2)c2ccccc21` (stereo in doubt; 22e) yielded an IC50 of 3.31 nM.

These compounds were tested against T1, Serotonin 3 (5-HT3) receptor (assay: Compound was evaluated for the displacement of [3H]Q-ICS-205-930 from 5-HT3 recognition sites in rat brain membranes).
Type: cell membranes
Method in brief: as §1
With `Cn1c([Si](C)(C)C)c(C2=NCC3(CN4CCC3CC4)O2)c2ccccc21` (stereo not given) the IC50 was 155 nM. For `CN1[C@@H]2CC[C@H]1C[C@@H](OC(=O)c1c[nH]c3ccccc13)C2` [TROPISETRON], the IC50 was 1.26 nM.
